The text below walks through data of ChEMBL document CHEMBL1148649, “Effect of various pyrimidines possessing the 1-[(2-hydroxy-1-(hydroxymethyl)ethoxy)methyl] moiety, able to mimic natural 2'-deoxyribose, on wild-type and mutant hepatitis B virus replication” (J Med Chem, 2006).

Experiment [1] concerns HepG2. Briefly: Cytotoxicity against human HepG2 cell line. The format is functional. The method, boiled down:
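HepG2 cells were exposed to compounds for 3 days and viability was measured. CC50 is the concentration lowering viability by 50% versus untreated control. ">" means 50% was not reached at the highest concentration tested.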

In experiment [2] the test system is Duck hepatitis B virus. Put plainly: Antiviral activity against duck HBV in primary duck hepatocytes. Format: functional, organism-based. Conditions: Hepatocyte. The procedure, abridged:
(§1)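 Primary hepatocyte cultures from congenitally DHBV-infected ducks were exposed to compounds. Intracellular viral DNA was measured by dot blot hybridization. EC50 is the µM concentration that cuts viral DNA to 50% of untreated infected controls. The single-point value is % inhibition of viral DNA at 10 µg/mL against untreated infected controls.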

In experiment [3] the test system is Duck hepatitis B virus. Briefly: Antiviral activity against duck HBV in primary duck hepatocytes at 10 ug/mL. The format is functional. As to conditions: Hepatocyte. The procedure, abridged: as §1
Experiment [4] deals with Hepatitis B virus. Put plainly: Antiviral activity against wild type HBV in human hepatoma 2.2.15 cells at 10 ug/mL. As to conditions: HepG2 2.2.15. Format: functional. The procedure, abridged:
(§2)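 HBV-transfected human 2.2.15 cells were treated with compounds. Intracellular HBV DNA was quantified by dot blot hybridization. EC50 is the µM concentration that reduces viral DNA to 50% of untreated infected controls. The fixed-dose value is % inhibition at 10 µg/mL against untreated infected controls. Lamivudine and abacavir served as references.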

The subject of experiment [5] is Hepatitis B virus. Briefly: Antiviral activity against wild type HBV in human hepatoma 2.2.15 cells. Format: functional, organism-based. As to conditions: HepG2 2.2.15. The method, boiled down:
as §2

The test system of experiment [6] is Vero. Briefly: Cytotoxicity against Vero cell line. Format: functional. As to conditions: Chlorocebus sabaeus. The method, boiled down: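 Vero cell viability was measured by MTT after 3 days of compound exposure. CC50 is the concentration giving 50% loss of viability versus untreated control. ">" marks values where 50% was not reached at the highest concentration tested.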

The subject of experiment [7] is Hepatitis B virus. Put plainly: Antiviral activity against HBV M204I mutant transfected in B1 cell line at 10 ug/mL. Format: functional. The method, boiled down:
(§3)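 Mutant-HBV-transfected HepG2 lines: B1 carries M204I, D88 carries L180M/M204V. Cells are exposed to compound at 10 µg/mL. Intracellular viral DNA is quantified by dot blot hybridization. Results are given as percent inhibition of viral DNA relative to untreated infected controls.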

Experiment [8] concerns Hepatitis B virus. Briefly: Antiviral activity against HBV L180M/M204V mutant transfected in D88 cell line. Format: functional, organism-based. The procedure, abridged:
(§4)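 HepG2 human hepatoma cells stably transfected with mutant HBV genome: B1 line carries M204I, D88 line carries L180M/M204V. Culture, compound treatment and read-out are as for 2.2.15 cells. Intracellular viral DNA is measured by dot blot hybridization. EC50 is the concentration (µM) that reduces viral DNA to 50% of untreated infected controls.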

Experiment [9] has as its system Hepatitis B virus. Put plainly: Antiviral activity against HBV L180M/M204V mutant transfected in D88 cell line at 10 ug/mL. Format: functional. The procedure, abridged:
as §3

The test system of experiment [10] is Hepatitis B virus. Put plainly: Antiviral activity against HBV M204I mutant transfected in B1 cell line. The format is functional, organism-based. The procedure, abridged:
as §4

Experiment [11] relates to Hepatitis C virus. Briefly: Antiviral activity against hepatitis C virus. Format: functional, organism-based, Hepacivirus hominis.

The term CC50 denotes the concentration at which the toxic effect on the cells reaches its halfway point. The low end stands for greater toxicity to the cells, the high end for lower toxicity to the cells. For orientation: EC50 means the concentration needed to bring the measured effect to its halfway point. What is called inhibition is the change of the read-out against control, counted positive when it falls. In the case of `CCc1cn(COC(CO)CO)c(=O)[nH]c1=O`, the half-maximal cytotoxic concentration (CC50) in experiment [1] and in experiment [6] was greater than 410 µM throughout. Moreover, the 50% effective concentration (EC50) in experiment [2] and in experiment [5] was greater than 41 µM throughout. The inhibition at 10 µg/mL came out at 35% in experiment [3] and 30% in experiment [4].

Turning to `Cc1c(I)c(=O)[nH]c(=O)n1COC(CO)CO` [IODMETACYCLUR], the CC50 in experiment [1] and in [6] was greater than 280 µM throughout. Also, the EC50 in [2] and in [5] was greater than 28 µM each time. Moreover, the inhibition at 10 µg/mL in experiment [3] amounted to 44%; in experiment [4], 38%.

`Cc1cc(=O)[nH]c(=O)n1COC(CO)CO`: the CC50 in experiment [1] and in [6] was greater than 434 µM each time. In addition, the half-maximal effective concentration (EC50) in experiment [2] was greater than 43.4 µM. Besides, the values for the inhibition at 10 µg/mL in experiment [3] and in experiment [4] were 27% and 0%, respectively.

Consider `O=c1ccn(COC(CO)CO)c(=O)[nH]1`, for which the CC50 in experiment [1] and in experiment [6] was greater than 462 µM each time. Besides, the inhibition at 10 µg/mL in experiment [3] and in [4] was 0% throughout.

Turning to `O=c1[nH]c(=O)n(COC(CO)CO)cc1/C=C/Br`, the cytotoxic concentration (CC50) in experiment [1] and in experiment [6] was greater than 311 µM throughout. For the same compound, the EC50 in experiment [2] came out at 3 µM; in experiment [5] it was 30 µM. Also, the inhibition at 10 µg/mL in experiment [3] was determined as 75%; in experiment [4] it was 53%.

Regarding `O=c1[nH]c(=O)n(COC(CO)CO)cc1[N+](=O)[O-]`, the half-maximal cytotoxic concentration (CC50) in [1] and in experiment [6] was greater than 383 µM in each case. In addition, the 50% effective concentration (EC50) in [2] and in experiment [5] was greater than 38.3 µM each time. Further, the inhibition at 10 µg/mL in experiment [3] is 45%; in experiment [4], 40%.

Turning to `O=c1[nH]c(=O)n(COC(CO)CO)cc1CCO`, the CC50 in experiment [1] and in experiment [6] was greater than 384 µM each time. In addition, the half-maximal effective concentration (EC50) in experiment [2] and in [5] was greater than 38.4 µM each time. The inhibition at 10 µg/mL in experiment [3] was 25%; in experiment [4], 28%.

In the case of `Cc1cn(COC(CO)CO)c(=O)[nH]c1=O`, the half-maximal cytotoxic concentration (CC50) in experiment [1] and in experiment [6] was greater than 434 µM throughout. The EC50 in experiment [2] and in experiment [5] was greater than 43.4 µM in each case. Besides, the inhibition at 10 µg/mL in experiment [3] amounted to 45%; in experiment [4], 37%.

Consider `O=c1[nH]c(=O)n(COC(CO)CO)cc1Cl`, for which the inhibition at 10 µg/mL in experiment [7] came out at 56%; in experiment [9] it was 40%; in [3], 69%; in experiment [4] it was 60%. The CC50 in experiment [1] and in experiment [6] was greater than 400 µM in each case. Besides, the EC50 in [2] was 4 µM; in [8], greater than 40 µM; in experiment [5] it was 20 µM; in [10], 20 µM.

As for `O=c1[nH]c(=O)n(COC(CO)CO)cc1Br`, the CC50 in experiment [1] and in [6] was greater than 338 µM in each case. The concentration for a half-maximal effect (EC50) in [2] and in experiment [5] was greater than 33.8 µM throughout. Also, the inhibition at 10 µg/mL is 48% in experiment [3] and 40% in [4].

Regarding `Cc1c(Br)c(=O)[nH]c(=O)n1COC(CO)CO`, the inhibition at 10 µg/mL in experiment [7] came to 51%; in experiment [9], 30%; in experiment [3], 73%; in [4] it was 55%. Besides, the half-maximal cytotoxic concentration (CC50) in [1] and in [6] was greater than 324 µM each time. For the same compound, the 50% effective concentration (EC50) in experiment [2] was 16.2 µM; in [8], greater than 32.4 µM; in experiment [5], 32.4 µM; in experiment [10], 32.4 µM.

Regarding `Cc1nn(COC(CO)CO)c(=O)[nH]c1=O`, the CC50 in experiment [1] and in experiment [6] was greater than 432 µM each time. The concentration for a half-maximal effect (EC50) in experiment [2] and in [5] was greater than 43.2 µM in each case. The inhibition at 10 µg/mL in experiment [3] came to 45%; in [4] it was 37%.

Consider `Nc1ccn(COC(CO)CO)c(=O)n1`, for which the half-maximal cytotoxic concentration (CC50) in experiment [1] and in experiment [6] was greater than 465 µM in each case. The inhibition at 10 µg/mL in experiment [3] and in experiment [4] was 0% throughout.

For the compound `Nc1cn(COC(CO)CO)c(=O)[nH]c1=O`, the CC50 in [1] and in [6] was greater than 432 µM in each case. Also, the half-maximal effective concentration (EC50) in experiment [2] and in experiment [5] was greater than 43.2 µM in each case. Moreover, the inhibition at 10 µg/mL in [3] was 37%; in [4], 30%.

With `Cc1nn(COC(CO)CO)c(=S)[nH]c1=O`, the half-maximal cytotoxic concentration (CC50) in experiment [1] and in experiment [6] was greater than 404 µM in each case. This compound also displayed an EC50 in experiment [2] greater than 40.4 µM. The inhibition at 10 µg/mL in experiment [3] came out at 25%; in [4] it was 0%.

For the compound `O=c1[nH]c(=O)n(COC(CO)CO)cc1CO`, the CC50 in experiment [1] and in experiment [6] was greater than 406 µM throughout. Besides, the inhibition at 10 µg/mL in experiment [3] and in experiment [4] was 0% each time.

`Nc1nc(NC2CC2)c2ncn([C@H]3C=C[C@@H](CO)C3)c2n1` [ABACAVIR]: the figures for the inhibition at 10 µg/mL in experiment [7] and in experiment [9] were 80% and 72%, respectively.

For `COc1nc(=O)n(COC(CO)CO)cc1Br`, the CC50 in [1] and in [6] was greater than 323 µM in each case. Further, the EC50 in experiment [2] and in experiment [5] was greater than 32.3 µM throughout. Moreover, the inhibition at 10 µg/mL in experiment [3] turned out to be 45%; in [4], 35%.

On to `O=c1[nH]c(=O)n(COC(CO)CO)cc1F`, for which the 50% cytotoxic concentration (CC50) in experiment [1] and in experiment [6] was greater than 427 µM throughout. The EC50 in [2] and in experiment [5] was greater than 42.7 µM in each case. Moreover, the results for the inhibition at 10 µg/mL in [3] and in experiment [4] were 24% and 26%, respectively.

For `O=c1cnn(COC(CO)CO)c(=O)[nH]1`, the CC50 in experiment [1] and in experiment [6] was greater than 460 µM in each case. In addition, the EC50 in [2] and in [5] was greater than 46 µM each time. In addition, the inhibition at 10 µg/mL in experiment [3] is 41%; in [4], 32%.

As to `Nc1nc(=O)n(COC(CO)CO)cc1F`, the cytotoxic concentration (CC50) in experiment [1] and in experiment [6] was greater than 429 µM throughout. Besides, the EC50 in experiment [2] was greater than 42.9 µM; in experiment [11], 132 µM. Further, the figures for the inhibition at 10 µg/mL in experiment [3] and in experiment [4] were 20% and 0%, respectively.

Consider `Nc1ccn([C@@H]2CS[C@H](CO)O2)c(=O)n1` [LAMIVUDINE], for which the inhibition at 10 µg/mL in experiment [7] amounted to 45%; in experiment [9], 30%; in [3], 96%; in [4], 88%. For the same compound, the half-maximal effective concentration (EC50) in experiment [10] is greater than 44 µM.
